Source: ChEMBL document CHEMBL3272245, “Potent reversible anticholinesterase agents. Bis- and mono-N-substituted benzoquinolinium halides” (J Med Chem, 1977)

Biological target: T1, Acetylcholinesterase (Electrophorus electricus, UniProt O42275)
Assay: Reversible mixed-type inhibition of electric eel acetylcholinesterase using acetylcholine bromide as substrate assessed as free enzyme-inhibitor complex by Lineweaver-Burk plot analysis

T1 sequence (O42275 whole entry): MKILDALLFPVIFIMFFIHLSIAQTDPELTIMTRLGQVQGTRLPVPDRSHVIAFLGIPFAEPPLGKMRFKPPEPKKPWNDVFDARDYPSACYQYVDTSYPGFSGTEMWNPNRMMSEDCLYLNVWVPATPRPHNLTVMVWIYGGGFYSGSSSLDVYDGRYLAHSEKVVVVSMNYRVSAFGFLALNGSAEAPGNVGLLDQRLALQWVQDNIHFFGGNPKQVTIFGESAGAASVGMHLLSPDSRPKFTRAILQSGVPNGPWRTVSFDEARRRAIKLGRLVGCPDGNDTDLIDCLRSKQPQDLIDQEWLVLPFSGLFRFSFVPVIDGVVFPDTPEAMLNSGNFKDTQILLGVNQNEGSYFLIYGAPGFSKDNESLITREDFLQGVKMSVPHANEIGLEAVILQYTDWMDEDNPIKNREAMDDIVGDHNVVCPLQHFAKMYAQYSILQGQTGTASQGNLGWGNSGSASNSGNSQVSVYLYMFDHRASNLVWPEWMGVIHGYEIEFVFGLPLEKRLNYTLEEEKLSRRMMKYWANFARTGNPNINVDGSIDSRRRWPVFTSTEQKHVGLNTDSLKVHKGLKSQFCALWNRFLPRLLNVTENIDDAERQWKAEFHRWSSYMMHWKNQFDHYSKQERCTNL

Structure (SMILES) | Ki [µM]
c1ccc2c(c1)cc1ccccc1[n+]2CCCCCC[n+]1c2ccccc2cc2ccccc21 | 0.0021
c1ccc2c(c1)c[n+](CCCCCC[n+]1cc3ccccc3c3ccccc31)c1ccccc21 | 0.0066
c1ccc2c(c1)ccc1c2ccc[n+]1CCCCCC[n+]1cccc2c3ccccc3ccc21 | 0.01
c1ccc2c(c1)c[n+](Cc1ccc(C[n+]3cc4ccccc4c4ccccc43)cc1)c1ccccc21 | 0.18
C[n+]1cc2ccccc2c2ccccc21 | 5.6
CCC[n+]1cc2ccccc2c2ccccc21 | 3.2
CC(C)[n+]1cc2ccccc2c2ccccc21 | 22
CCCCCC[n+]1cc2ccccc2c2ccccc21 | 0.53
c1ccc(C[n+]2cc3ccccc3c3ccccc32)cc1 | 0.25
c1ccc(CC[n+]2cc3ccccc3c3ccccc32)cc1 | 0.28
OCC[n+]1cc2ccccc2c2ccccc21 | 31
O=C(O)C[n+]1cc2ccccc2c2ccccc21 | 12
C[n+]1cccc2c3ccccc3ccc21 | 8.9
c1ccc(C[n+]2cccc3c4ccccc4ccc32)cc1 | 9.3
c1ccc(CC[n+]2cccc3c4ccccc4ccc32)cc1 | 1.8
OCC[n+]1cccc2c3ccccc3ccc21 | 83
C[n+]1cccc2ccc3ccccc3c21 | 18
OCC[n+]1cccc2ccc3ccccc3c21 | 150
C[n+]1c2ccccc2cc2ccccc21 | 0.5
OCC[n+]1c2ccccc2cc2ccccc21 | 2.9
CC(=O)OCC[n+]1ccccc1 | 320
C[N+](C)(CCCCCC[N+](C)(C)C1c2ccccc2-c2ccccc21)C1c2ccccc2-c2ccccc21 [HEXAFLUORENIUM BROMIDE] | 1.3

Biological target: T1, Acetylcholinesterase
Assay: Reversible mixed-type inhibition of electric eel acetylcholinesterase using acetylcholine bromide as substrate by Lineweaver-Burk plot analysis

Structure (SMILES) | Ki [µM]
c1ccc2c(c1)cc1ccccc1[n+]2CCCCCC[n+]1c2ccccc2cc2ccccc21 | 0.0021
c1ccc2c(c1)c[n+](CCCCCC[n+]1cc3ccccc3c3ccccc31)c1ccccc21 | 0.0066
c1ccc2c(c1)ccc1c2ccc[n+]1CCCCCC[n+]1cccc2c3ccccc3ccc21 | 0.072
c1ccc2c(c1)c[n+](Cc1ccc(C[n+]3cc4ccccc4c4ccccc43)cc1)c1ccccc21 | 0.71
C[n+]1cc2ccccc2c2ccccc21 | 25.5
CCC[n+]1cc2ccccc2c2ccccc21 | 13.6
CC(C)[n+]1cc2ccccc2c2ccccc21 | 97
CCCCCC[n+]1cc2ccccc2c2ccccc21 | 1.8
c1ccc(C[n+]2cc3ccccc3c3ccccc32)cc1 | 0.95
c1ccc(CC[n+]2cc3ccccc3c3ccccc32)cc1 | 0.78
OCC[n+]1cc2ccccc2c2ccccc21 | 45
O=C(O)C[n+]1cc2ccccc2c2ccccc21 | 72.4
C[n+]1cccc2c3ccccc3ccc21 | 25.4
c1ccc(C[n+]2cccc3c4ccccc4ccc32)cc1 | 37.4
c1ccc(CC[n+]2cccc3c4ccccc4ccc32)cc1 | 18.5
OCC[n+]1cccc2c3ccccc3ccc21 | 160
C[n+]1cccc2ccc3ccccc3c21 | 140
OCC[n+]1cccc2ccc3ccccc3c21 | 360
C[n+]1c2ccccc2cc2ccccc21 | 2.8
OCC[n+]1c2ccccc2cc2ccccc21 | 9.6
C[N+](C)(CCCCCC[N+](C)(C)C1c2ccccc2-c2ccccc21)C1c2ccccc2-c2ccccc21 [HEXAFLUORENIUM BROMIDE] | 1.3

Biological target: T2, Butyrylcholinesterase (Equus caballus, UniProt Q9N1N9)
T2 sequence (Q9N1N9 whole entry): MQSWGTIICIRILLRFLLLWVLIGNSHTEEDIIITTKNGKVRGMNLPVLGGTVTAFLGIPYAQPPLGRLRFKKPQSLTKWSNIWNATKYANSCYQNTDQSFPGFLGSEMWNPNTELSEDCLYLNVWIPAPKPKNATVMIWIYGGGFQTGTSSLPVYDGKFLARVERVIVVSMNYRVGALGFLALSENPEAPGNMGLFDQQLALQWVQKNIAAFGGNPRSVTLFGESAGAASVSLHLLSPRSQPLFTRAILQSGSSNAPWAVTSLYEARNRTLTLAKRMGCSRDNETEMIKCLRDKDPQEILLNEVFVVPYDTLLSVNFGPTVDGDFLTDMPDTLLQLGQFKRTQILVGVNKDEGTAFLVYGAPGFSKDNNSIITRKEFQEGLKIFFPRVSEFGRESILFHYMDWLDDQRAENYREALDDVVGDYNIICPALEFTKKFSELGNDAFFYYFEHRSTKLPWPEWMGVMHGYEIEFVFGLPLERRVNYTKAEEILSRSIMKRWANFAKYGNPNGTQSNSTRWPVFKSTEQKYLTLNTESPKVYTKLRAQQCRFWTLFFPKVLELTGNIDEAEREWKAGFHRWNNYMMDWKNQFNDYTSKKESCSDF
Assay: Reversible mixed-type inhibition of horse serum butyrylcholinesterase using acetylcholine bromide as substrate assessed as free enzyme-inhibitor complex by Lineweaver-Burk plot analysis

Structure (SMILES) | Ki [µM]
c1ccc2c(c1)cc1ccccc1[n+]2CCCCCC[n+]1c2ccccc2cc2ccccc21 | 0.0073
c1ccc2c(c1)c[n+](CCCCCC[n+]1cc3ccccc3c3ccccc31)c1ccccc21 | 0.027
c1ccc2c(c1)ccc1c2ccc[n+]1CCCCCC[n+]1cccc2c3ccccc3ccc21 | 0.36
c1ccc2c(c1)c[n+](Cc1ccc(C[n+]3cc4ccccc4c4ccccc43)cc1)c1ccccc21 | 0.057
C[n+]1cc2ccccc2c2ccccc21 | 1.1
CCC[n+]1cc2ccccc2c2ccccc21 | 1.3
CC(C)[n+]1cc2ccccc2c2ccccc21 | 1.5
CCCCCC[n+]1cc2ccccc2c2ccccc21 | 0.12
c1ccc(C[n+]2cc3ccccc3c3ccccc32)cc1 | 0.061
c1ccc(CC[n+]2cc3ccccc3c3ccccc32)cc1 | 0.054
OCC[n+]1cc2ccccc2c2ccccc21 | 37
O=C(O)C[n+]1cc2ccccc2c2ccccc21 | 41
C[n+]1cccc2c3ccccc3ccc21 | 5.4
c1ccc(C[n+]2cccc3c4ccccc4ccc32)cc1 | 0.86
c1ccc(CC[n+]2cccc3c4ccccc4ccc32)cc1 | 0.92
OCC[n+]1cccc2c3ccccc3ccc21 | 79
C[n+]1cccc2ccc3ccccc3c21 | 32
OCC[n+]1cccc2ccc3ccccc3c21 | 110
C[n+]1c2ccccc2cc2ccccc21 | 0.24
OCC[n+]1c2ccccc2cc2ccccc21 | 1.3
CC(=O)OCC[n+]1ccccc1 | 120
C[N+](C)(CCCCCC[N+](C)(C)C1c2ccccc2-c2ccccc21)C1c2ccccc2-c2ccccc21 [HEXAFLUORENIUM BROMIDE] | 0.34

Biological target: T2, Butyrylcholinesterase
Assay: Reversible mixed-type inhibition of horse serum butyrylcholinesterase using acetylcholine bromide as substrate by Lineweaver-Burk plot analysis

Structure (SMILES) | Ki [µM]
c1ccc2c(c1)cc1ccccc1[n+]2CCCCCC[n+]1c2ccccc2cc2ccccc21 | 0.024
c1ccc2c(c1)c[n+](CCCCCC[n+]1cc3ccccc3c3ccccc31)c1ccccc21 | 0.091
c1ccc2c(c1)ccc1c2ccc[n+]1CCCCCC[n+]1cccc2c3ccccc3ccc21 | 1.5
c1ccc2c(c1)c[n+](Cc1ccc(C[n+]3cc4ccccc4c4ccccc43)cc1)c1ccccc21 | 0.23
C[n+]1cc2ccccc2c2ccccc21 | 6.4
CCC[n+]1cc2ccccc2c2ccccc21 | 7.5
CC(C)[n+]1cc2ccccc2c2ccccc21 | 4.8
CCCCCC[n+]1cc2ccccc2c2ccccc21 | 0.9
c1ccc(C[n+]2cc3ccccc3c3ccccc32)cc1 | 0.26
c1ccc(CC[n+]2cc3ccccc3c3ccccc32)cc1 | 0.31
OCC[n+]1cc2ccccc2c2ccccc21 | 98.4
O=C(O)C[n+]1cc2ccccc2c2ccccc21 | 86
C[n+]1cccc2c3ccccc3ccc21 | 34
c1ccc(C[n+]2cccc3c4ccccc4ccc32)cc1 | 5.6
c1ccc(CC[n+]2cccc3c4ccccc4ccc32)cc1 | 4.9
OCC[n+]1cccc2c3ccccc3ccc21 | 210
C[n+]1cccc2ccc3ccccc3c21 | 230
OCC[n+]1cccc2ccc3ccccc3c21 | 410
C[n+]1c2ccccc2cc2ccccc21 | 1.7
OCC[n+]1c2ccccc2cc2ccccc21 | 7.2
C[N+](C)(CCCCCC[N+](C)(C)C1c2ccccc2-c2ccccc21)C1c2ccccc2-c2ccccc21 [HEXAFLUORENIUM BROMIDE] | 0.89

Biological target: T1, Acetylcholinesterase
Assay: Mixed-type inhibition of electric eel acetylcholinesterase using acetylcholine bromide as substrate assessed as […] by Lineweaver-Burk plot analysis
Method in brief: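 Electric eel electric-organ acetylcholinesterase (0.1 unit per 10 mL reaction) added to five inhibitor concentrations each mixed with acetylcholine bromide, e.g. 0.1, 0.15, 0.25, 0.4, 0.8 mM final. Initial hydrolysis rates over 4 min at 25 °C by pH-stat titration. Lineweaver-Burk analysis; Km from inhibitor-free runs.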

Structure (SMILES) | Ki [µM]
c1cc[n+](CCCCCC[n+]2ccccc2)cc1 | 16000

Biological target: T1, Acetylcholinesterase
Assay: Reversible competitive inhibition of electric eel acetylcholinesterase using acetylcholine bromide as substrate assessed as free enzyme-inhibitor complex by Lineweaver-Burk plot analysis

Structure (SMILES) | Ki [µM]
CC(=O)OCC[n+]1cc2ccccc2c2ccccc21 | 0.38
CC(=O)OCC[n+]1cccc2c3ccccc3ccc21 | 0.95
CC(=O)OCC[n+]1c2ccccc2cc2ccccc21 | 0.021
CC(=O)OCC[n+]1ccccc1 | 0.021

Biological target: T2, Butyrylcholinesterase
Assay: Reversible competitive inhibition of horse serum butyrylcholinesterase using acetylcholine bromide as substrate assessed as free enzyme-inhibitor complex by Lineweaver-Burk plot analysis

Structure (SMILES) | Ki [µM]
CC(=O)OCC[n+]1cc2ccccc2c2ccccc21 | 0.12
CC(=O)OCC[n+]1cccc2c3ccccc3ccc21 | 0.82
CC(=O)OCC[n+]1c2ccccc2cc2ccccc21 | 0.011
CC(=O)OCC[n+]1ccccc1 | 0.011

Biological target: T1, Acetylcholinesterase
Assay: Mixed-type inhibition of electric eel acetylcholinesterase using acetylcholine bromide as substrate assessed as free enzyme-inhibitor complex by Lineweaver-Burk plot analysis

Structure (SMILES) | Ki [µM]
C[N+](C)(CCCCCC[N+](C)(C)Cc1ccc(-c2ccccc2)cc1)Cc1ccc(-c2ccccc2)cc1 | 39
CC(=O)OCC[n+]1ccccc1 | 320

Biological target: T1, Acetylcholinesterase
Assay: Mixed-type inhibition of electric eel acetylcholinesterase using acetylcholine bromide as substrate by Lineweaver-Burk plot analysis

Structure (SMILES) | Ki [µM]
C[N+](C)(CCCCCC[N+](C)(C)Cc1ccc(-c2ccccc2)cc1)Cc1ccc(-c2ccccc2)cc1 | 120

Biological target: T2, Butyrylcholinesterase
Assay: Mixed-type inhibition of horse serum butyrylcholinesterase using acetylcholine bromide as substrate assessed as free enzyme-inhibitor complex by Lineweaver-Burk plot analysis

Structure (SMILES) | Ki [µM]
C[N+](C)(CCCCCC[N+](C)(C)Cc1ccc(-c2ccccc2)cc1)Cc1ccc(-c2ccccc2)cc1 | 1.5
CC(=O)OCC[n+]1ccccc1 | 120
c1cc[n+](CCCCCC[n+]2ccccc2)cc1 | 120

Biological target: T2, Butyrylcholinesterase
Assay: Mixed-type inhibition of horse serum butyrylcholinesterase using acetylcholine bromide as substrate by Lineweaver-Burk plot analysis

Structure (SMILES) | Ki [µM]
C[N+](C)(CCCCCC[N+](C)(C)Cc1ccc(-c2ccccc2)cc1)Cc1ccc(-c2ccccc2)cc1 | 7.9
c1cc[n+](CCCCCC[n+]2ccccc2)cc1 | 620
